From ChEMBL document CHEMBL4715825, “Synthesis and biological evaluations of marine oxohexadecenoic acids: PPARα/γ dual agonism and anti-diabetic target gene effects” (Eur J Med Chem, 2018) come the findings set out here.

Calls of active or inactive are those of the source. The calls are words filed in the database; no cut-off is given here.

For assay [1], the target named is T1, Peroxisome proliferator-activated receptor alpha (Homo sapiens) (UniProt Q07869).
T1 sequence (whole entry): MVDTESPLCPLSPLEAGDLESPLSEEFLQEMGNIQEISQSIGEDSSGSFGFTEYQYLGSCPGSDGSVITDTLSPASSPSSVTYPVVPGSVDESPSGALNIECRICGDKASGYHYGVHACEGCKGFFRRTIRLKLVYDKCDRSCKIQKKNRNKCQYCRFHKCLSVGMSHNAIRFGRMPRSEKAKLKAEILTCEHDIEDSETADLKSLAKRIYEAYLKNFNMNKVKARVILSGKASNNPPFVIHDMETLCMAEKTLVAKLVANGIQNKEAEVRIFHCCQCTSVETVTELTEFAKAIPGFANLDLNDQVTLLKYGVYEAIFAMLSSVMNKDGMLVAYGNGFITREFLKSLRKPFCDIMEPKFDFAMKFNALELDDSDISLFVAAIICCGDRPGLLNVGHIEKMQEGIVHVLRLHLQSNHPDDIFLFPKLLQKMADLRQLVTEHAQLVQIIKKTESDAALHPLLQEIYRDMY
In words: Agonist activity at human PPARalpha in human HuH-7 cells assessed as increase in ACOX1 gene expression at 50 uM incubated for 24 hrs by SYBR-green based qPCR analysis. It is filed as cell-based. A digest of the protocol:
(§1)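 Cells were seeded at 2×10^5 per well and treated 24 h later with compound in DMSO (final 0.1%). The next day, cells were washed and scraped into RLT buffer. RNA was isolated, and target gene mRNA was quantified by SYBR-green qPCR with specific primers.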
In general terms: Real-time PCR tracks product formation cycle by cycle.

Assay [2] concerns the target T2, Oxysterols receptor LXR-alpha (Homo sapiens) (UniProt Q13133).
T2 sequence (whole entry): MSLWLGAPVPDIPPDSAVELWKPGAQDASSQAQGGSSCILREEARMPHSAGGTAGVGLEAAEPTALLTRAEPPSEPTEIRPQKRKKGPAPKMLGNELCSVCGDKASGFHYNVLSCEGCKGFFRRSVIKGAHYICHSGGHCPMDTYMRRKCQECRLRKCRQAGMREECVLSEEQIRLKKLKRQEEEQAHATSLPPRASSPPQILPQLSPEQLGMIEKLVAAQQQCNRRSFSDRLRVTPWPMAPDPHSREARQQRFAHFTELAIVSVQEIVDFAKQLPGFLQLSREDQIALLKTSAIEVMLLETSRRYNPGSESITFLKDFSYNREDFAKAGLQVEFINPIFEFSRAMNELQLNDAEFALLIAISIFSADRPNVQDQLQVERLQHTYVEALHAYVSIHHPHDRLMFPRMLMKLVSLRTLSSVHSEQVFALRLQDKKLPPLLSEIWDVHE
In words: Agonist activity at recombinant human LXRalpha LBD (164 to 447 residues) expressed in African green monkey COS-1 cells at 25 to 50 uM incubated for 18 hrs by luciferase reporter gene assay. To be noted: dose 25-50 µM. The assay is classed as cell-based. A digest of the protocol:
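Transient Gal4 one-hybrid assay in COS-1 cells (7×10^4 per well), transfected 24 h after seeding. Plasmids were Gal4-DBD fused to the human nuclear receptor LBD, a 5×UAS-SV40 luciferase reporter and pRL-CMV Renilla control. Ligand in DMSO (final 0.1%) was added 5 h post-transfection. Dual-luciferase activity was read after 18 h, expressed as RLU, from three biological replicates in quadruplicate.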
Background: In a reporter assay the amount or activity of a reporter protein is the signal.

The subject of assay [3] is SGBS. Kind of assay: Induction of adipogenesis in 8 day differentiated human SGBS cells assessed as increase in CD36 mRNA expression at 25 uM measured upto 12 days by qRT-PCR analysis. The assay is classed as functional, cell-based. To be noted: time day <=12. A digest of the protocol:
(§2)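 SGBS cells were grown to confluence (day 0). Quickdiff medium was supplemented with compound or rosiglitazone for 4 days, followed by 3FC medium. DMSO or DMSO:BSA served as control. RNA was harvested on days 0, 4, 8 and 12, and expression was measured by SYBR-green qPCR. Data are mean ± SEM of at least three biological replicates in duplicate.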

Assay [4] concerns the target T1, Peroxisome proliferator-activated receptor alpha (Homo sapiens). Kind of assay: Agonist activity at human PPARalpha in 8 day differentiated human SGBS cells assessed as increase in ADIPOQ gene expression at 25 uM incubated for 24 hrs by SYBR-green based qPCR analysis. It is filed as cell-based. A digest of the protocol:
(§3)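 SGBS preadipocytes were seeded at passage P6-P8 and grown to confluence. They were differentiated for 4 days in Quickdiff (3FC plus dexamethasone, IBMX and rosiglitazone), then kept in 3FC with medium renewed every fourth day. On day 8, cells were stimulated for 24 h in 3FC with compound:BSA or rosiglitazone. SYBR-green qPCR used gene-specific primers. Data are mean ± SEM of three biological replicates in duplicate.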

Assay [5] has the same target. In words: Agonist activity at human PPARalpha in 8 day differentiated human SGBS cells assessed as increase in FABP4 gene expression at 25 uM incubated for 24 hrs by SYBR-green based qPCR analysis. It is filed as cell-based. A digest of the protocol:
as §3

Assay [6] relates to SGBS. Kind of assay: Induction of adipogenesis in 8 day differentiated human SGBS cells assessed as increase in CEBPA mRNA expression at 25 uM measured upto 12 days by qRT-PCR analysis. The assay is classed as functional, cell-based. Particulars: time day <=12. Summed up:
as §2

The test system of assay [7] is SGBS. Kind of assay: Induction of adipogenesis in 8 day differentiated human SGBS cells assessed as increase in adipocyte-like multilocular morphology cells at 25 uM measured upto 12 days by oil-O-red staining based inverted microscopic analysis. It is filed as functional, cell-based. Particulars: time day <=12. Summed up:
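SGBS cells were differentiated in Quickdiff for 4 days, supplemented with 25 µM oxo-fatty acid or 2 µM rosiglitazone, then in 3FC to day 8. Controls were DMSO (0.025%) or BSA (4.2 µM). Cells were fixed in 4% paraformaldehyde for 15 min and stained 15 min with Oil Red O for neutral lipids. They were imaged by inverted microscope at 10× and 40×. Three biological replicates were run in duplicate.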

For assay [8], the target named is T1, Peroxisome proliferator-activated receptor alpha (Homo sapiens). Kind of assay: Agonist activity at human PPARalpha in human HuH-7 cells assessed as increase in CPT1A gene expression at 50 uM incubated for 24 hrs by SYBR-green based qPCR analysis. The assay is classed as cell-based. To be noted: filed as agonist. A digest of the protocol: as §1
Assay [9] deals with SGBS. In words: Induction of adipogenesis in 8 day differentiated human SGBS cells assessed as increase in PLIN1 mRNA expression at 25 uM measured upto 12 days by qRT-PCR analysis. Particulars: time day <=12. The assay is classed as functional, cell-based. Summed up:
as §2

Assay [10] has as its system SGBS. In words: Induction of adipogenesis in 8 day differentiated human SGBS cells assessed as increase in SCD1 mRNA expression at 25 uM measured upto 12 days by qRT-PCR analysis. It is filed as functional, cell-based. Particulars: time day <=12. Summed up: as §2
Assay [11] deals with SGBS. In words: Effect on diabetic complication pathway in 8 day differentiated human SGBS cells assessed as downregulation of extracellular matrix-recptor interaction genes at 25 uM incubated for 8 days by Illumina sequencing method. It is filed as functional, cell-based. A digest of the protocol: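 SGBS cells were differentiated 4 days in Quickdiff supplemented with compound:BSA or rosiglitazone, then 4 days in 3FC. Total RNA was extracted, and strand-specific TruSeq libraries were sequenced on NextSeq 500 (2×75 bp paired-end). Reads were aligned to hg19 with Tophat/Bowtie and counted as RPKM by Cufflinks. Values are log2 fold over day 0 cells, grouped into KEGG gene sets (n = 2-4).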

Consider `CCCCCCCC(=O)/C=C/CCCCCC(=O)O`, for which the outcome in assay [1], in [2], in assay [4] and in [5] was inactive. The result in assay [3], in [6], in assay [7], in [8], in assay [9] and in assay [10] was Active. Also, the result in assay [11] was Active.

As to `CCCCC/C=C/C(=O)CCCCCCCC(=O)O`, the result in assay [1], in assay [2], in [4] and in assay [5] was inactive. The result in assay [3], in assay [6], in [7], in [8], in [9] and in [10] was Active. The outcome in assay [11] was Active.
